Laboratory results reported in ChEMBL document CHEMBL1155099, “Natural products in parallel synthesis: triazole libraries of nonactic acid” (2008).
The source made the active and inactive calls.

Assays:
Format in all cases: functional, organism-based
[1] = tested on: Cryptococcus neoformans; assay: Antifungal activity against Cryptococcus neoformans at 1 mM by almar blue dye reduction assay
Method in brief: (§1)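 Single-point primary screen at 1 mM using Alamar Blue dye reduction as the growth read-out.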

[2] = tested on: Bacillus anthracis; assay: Antibacterial activity against Bacillus anthracis at 1mM by almar blue dye reduction assay
[3] = tested on: Staphylococcus aureus; assay: Antibacterial activity against Staphylococcus aureus at 1 mM by almar blue dye reduction assay; method in brief: as §1
[4] = tested on: Candida albicans; assay: Antifungal activity against Candida albicans at 1 mM by almar blue dye reduction assay; method in brief: as §1
[5] = tested on: Escherichia coli; assay: Antibacterial activity against Escherichia coli at 1 mM by almar blue dye reduction assay; method in brief: as §1
[6] = tested on: Saccharomyces cerevisiae; assay: Antifungal activity against Saccharomyces cerevisiae at 1 mM by almar blue dye reduction assay; method in brief: as §1
[7] = tested on: Bacillus cereus; assay: Antibacterial activity against Bacillus cereus at 1 mM by almar blue dye reduction assay; method in brief: as §1
[8] = tested on: Pseudomonas aeruginosa; assay: Antibacterial activity against Pseudomonas aeruginosa at 1 mM by almar blue dye reduction assay; method in brief: as §1
[9] = tested on: Bacillus subtilis; assay: Antibacterial activity against Bacillus subtilis at 1 mM by almar blue dye reduction assay; method in brief: as §1

Measured: Activity

CCN(CC)C(=O)[C@H](C)[C@H]1CC[C@@H](C[C@@H](C)n2cc(C#CC3=CCCCC3)nn2)O1
inactive: all assays above

C[C@H](C[C@@H]1CC[C@H]([C@@H](C)C(=O)N2CCN(CC3CCCO3)CC2)O1)n1cc(C#Cc2ccccn2)nn1 (some centres not stated)
inactive: all assays above

COCC#Cc1cn([C@H](C)C[C@@H]2CC[C@H]([C@@H](C)C(=O)NC(C)C)O2)nn1
inactive: all assays above

CCN(CC)C(=O)[C@H](C)[C@H]1CC[C@@H](C[C@@H](C)n2cc(C#CCN3CCOCC3)nn2)O1
inactive: all assays above

COc1ccc(OCC#Cc2cn([C@H](C)C[C@@H]3CC[C@H]([C@@H](C)C(=O)NC(C)C)O3)nn2)cc1
inactive: all assays above

C[C@H](C[C@@H]1CC[C@H]([C@@H](C)C(=O)N2CCN(CC3CCCO3)CC2)O1)n1cc(C#CCN2CCC(c3ccccc3)CC2)nn1 (some centres not stated)
inactive: all assays above

C[C@H](C[C@@H]1CC[C@H]([C@@H](C)C(=O)N2CCCC2)O1)n1cc(C#CCOc2cccc(-c3ccccc3)c2)nn1
inactive: all assays above

CC(C)NC(=O)[C@H](C)[C@H]1CC[C@@H](C[C@@H](C)n2cc(C#CCN3CCOCC3)nn2)O1
inactive: all assays above

CCN(CC)C(=O)[C@H](C)[C@H]1CC[C@@H](C[C@@H](C)n2cc(C#Cc3ccc(OC)cc3)nn2)O1
inactive: all assays above

CC(C)NC(=O)[C@H](C)[C@H]1CC[C@@H](C[C@@H](C)n2cc(C#Cc3ccccn3)nn2)O1
inactive: all assays above

CC(C)NC(=O)[C@H](C)C1CCC(C[C@@H](C)n2cc(C#CCNC(=O)OCc3ccccc3)nn2)O1 (single isomer, unassigned)
inactive: all assays above

CCCCCC#Cc1cn([C@H](C)C[C@@H]2CC[C@H]([C@@H](C)C(=O)N(CC)CC)O2)nn1
inactive: all assays above

C[C@H](C[C@@H]1CC[C@H]([C@@H](C)C(=O)N2CCCC2)O1)n1cc(C#Cc2ccccc2[N+](=O)[O-])nn1
inactive: all assays above

CCN(CC)C(=O)[C@H](C)[C@H]1CC[C@@H](C[C@@H](C)n2cc(C#Cc3ccc(C(F)(F)F)cc3)nn2)O1
inactive: all assays above

CCN(CC)C(=O)[C@H](C)[C@H]1CC[C@@H](C[C@@H](C)n2cc(C#CCOc3ccc(C(F)(F)F)cc3)nn2)O1
inactive: all assays above

C[C@H](C[C@@H]1CC[C@H]([C@@H](C)C(=O)N(C)Cc2ccccc2)O1)n1cc(C#Cc2ccc(C(F)(F)F)cc2)nn1
inactive: all assays above

CC(C)CC#Cc1cn([C@H](C)C[C@@H]2CC[C@H]([C@@H](C)C(=O)NC(C)C)O2)nn1
inactive: all assays above

C[C@H](C[C@@H]1CC[C@H]([C@@H](C)C(=O)N2CCN(CC3CCCO3)CC2)O1)n1cc(C#Cc2ccccc2)nn1 (some centres not stated)
inactive: all assays above
